Data taken from ChEMBL document CHEMBL1127344, “Tridentate ligands containing the SNS donor atom set as a novel backbone for the development of technetium brain-imaging agents” (J Med Chem, 1994).

Key:
Mus musculus [1] = species on record: Mus musculus; experiment: Tested for biodistribution of compound at 60 min in mice kidney; format: ADME, organism-based; conditions: in vivo, 1 h
Summary of the method: (§1)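 Male Swiss albino mice, at least five per group, received HPLC-purified 99mTc complex by tail vein. The complex was reconstituted in 50% methanol (0.1 mL, 2-3 μCi). Mice were killed by cardiectomy under light ether at 1-60 min pi. Organs were weighed and γ-counted against a 1% injected-dose standard to give % dose/organ. Blood and muscle were taken as 7% and 43% of body weight.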

Rattus norvegicus [2] = species on record: Rattus norvegicus; experiment: Tested for biodistribution of compound at 5 min in rat s. intestine; format: ADME, organism-based; conditions: in vivo
Mus musculus [3] = species on record: Mus musculus; experiment: Tested for biodistribution of compound at 5 min in mice heart; format: ADME, organism-based; conditions: in vivo; summary of the method: as §1
Mus musculus [4] = species on record: Mus musculus; experiment: Tested for biodistribution of compound at 10 min in mice spleen; format: ADME, organism-based; conditions: in vivo
Summary of the method: (§2)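 Male Swiss albino mice, at least five per group, received 0.1 mL (2-3 μCi) of HPLC-purified 99mTc complex reconstituted in 50% methanol by tail vein. They were killed by cardiectomy under light ether anesthesia at set times (1-60 min pi). Organs were weighed and γ-counted against a 1% injected-dose standard to give % dose/organ. Blood and muscle were taken as 7% and 43% of body weight.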

Mus musculus [5] = species on record: Mus musculus; experiment: Tested for biodistribution of compound at 1 min in mice stomach; format: ADME, organism-based; conditions: in vivo; summary of the method: as §2
Mus musculus [6] = species on record: Mus musculus; experiment: Tested for biodistribution of compound at 5 min in mice intestine; format: ADME, organism-based; conditions: in vivo; summary of the method: as §1
Mus musculus [7] = species on record: Mus musculus; experiment: Tested for biodistribution of compound at 5 min in mice blood; format: ADME, organism-based; conditions: in vivo; summary of the method: as §1
Rattus norvegicus [8] = species on record: Rattus norvegicus; experiment: Tested for biodistribution of compound at 10 min in rat heart; format: ADME, organism-based; conditions: in vivo
Summary of the method: (§3)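 Wistar rats under ether anesthesia were dosed through the femoral vein with 0.1 mL of 99mTc complex (3-6 μCi) and dissected 5-60 min pi. Tissue radioactivity was γ-counted against a 1% injected-dose standard and expressed as % dose/organ. Blood and muscle were calculated from sample weight assuming 7% and 43% of body weight.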

Rattus norvegicus [9] = species on record: Rattus norvegicus; experiment: Tested for biodistribution of compound at 10 min in rat muscle; format: ADME, organism-based, Muscle tissue; conditions: in vivo; summary of the method: as §3
Mus musculus [10] = species on record: Mus musculus; experiment: Tested for biodistribution of compound at 10 min in mice intestine; format: ADME, organism-based; conditions: in vivo; summary of the method: as §2
Rattus norvegicus [11] = species on record: Rattus norvegicus; experiment: Tested for biodistribution of compound at 10 min in rat intestine; format: ADME, organism-based; conditions: in vivo; summary of the method: as §3
Rattus norvegicus [12] = species on record: Rattus norvegicus; experiment: Tested for biodistribution of compound at 5 min in rat spleen; format: ADME, organism-based; conditions: in vivo
Mus musculus [13] = species on record: Mus musculus; experiment: Tested for biodistribution of compound at 30 min in mice spleen; format: ADME, organism-based; conditions: in vivo, 0.5 h; summary of the method: as §2
Mus musculus [14] = species on record: Mus musculus; experiment: Tested for biodistribution of compound at 60 min in mice heart; format: ADME, organism-based; conditions: in vivo, 1 h; summary of the method: as §1
Mus musculus [15] = species on record: Mus musculus; experiment: Tested for biodistribution of compound at 10 min in mice brain; format: ADME, organism-based; conditions: in vivo; summary of the method: as §2
Rattus norvegicus [16] = species on record: Rattus norvegicus; experiment: Tested for biodistribution of compound at 5 min in rat muscle; format: ADME, organism-based, Muscle tissue; conditions: in vivo
Rattus norvegicus [17] = species on record: Rattus norvegicus; experiment: Tested for biodistribution of compound at 10 min in rat blood; format: ADME, organism-based; conditions: in vivo; summary of the method: as §3
Mus musculus [18] = species on record: Mus musculus; experiment: Tested for biodistribution of compound at 30 min in mice blood; format: ADME, organism-based; conditions: in vivo, 0.5 h; summary of the method: as §2
Mus musculus [19] = species on record: Mus musculus; experiment: Tested for biodistribution of compound at 60 min in mice muscle; format: ADME, organism-based, Muscle tissue; conditions: in vivo, 1 h; summary of the method: as §1
Rattus norvegicus [20] = species on record: Rattus norvegicus; experiment: Tested for biodistribution of compound at 30 min in rat muscle; format: ADME, organism-based, Muscle tissue; conditions: in vivo, 0.5 h
Mus musculus [21] = species on record: Mus musculus; experiment: Tested for biodistribution of compound at 1 min in mice kidney; format: ADME, organism-based; conditions: in vivo; summary of the method: as §2
Mus musculus [22] = species on record: Mus musculus; experiment: Tested for biodistribution of compound at 1 min in mice lungs; format: ADME, organism-based, Lung; conditions: in vivo; summary of the method: as §2
Rattus norvegicus [23] = species on record: Rattus norvegicus; experiment: Tested for biodistribution of compound at 30 min in rat lungs; format: ADME, organism-based, Lung; conditions: in vivo, 0.5 h
Mus musculus [24] = species on record: Mus musculus; experiment: Tested for biodistribution of compound at 30 min in mice intestine; format: ADME, organism-based; conditions: in vivo, 0.5 h; summary of the method: as §2
Mus musculus [25] = species on record: Mus musculus; experiment: Tested for biodistribution of compound at 60 min in mice spleen; format: ADME, organism-based; conditions: in vivo, 1 h; summary of the method: as §1
Rattus norvegicus [26] = species on record: Rattus norvegicus; experiment: Tested for biodistribution of compound at 30 min in rat spleen; format: ADME, organism-based; conditions: in vivo, 0.5 h
Rattus norvegicus [27] = species on record: Rattus norvegicus; experiment: Tested for biodistribution of compound at 30 min in rat s. intestine; format: ADME, organism-based; conditions: in vivo, 0.5 h
Rattus norvegicus [28] = species on record: Rattus norvegicus; experiment: Tested for biodistribution of compound at 10 min in rat stomach; format: ADME, organism-based; conditions: in vivo; summary of the method: as §3
Rattus norvegicus [29] = species on record: Rattus norvegicus; experiment: Tested for biodistribution of compound at 30 min in rat brain; format: ADME, organism-based; conditions: in vivo, 0.5 h; summary of the method: as §3
Rattus norvegicus [30] = species on record: Rattus norvegicus; experiment: Tested for biodistribution of compound at 60 min in rat lungs; format: ADME, organism-based, Lung; conditions: in vivo, 1 h
Mus musculus [31] = species on record: Mus musculus; experiment: Tested for biodistribution of compound at 10 min in mice stomach; format: ADME, organism-based; conditions: in vivo; summary of the method: as §2
Mus musculus [32] = species on record: Mus musculus; experiment: Tested for biodistribution of compound at 5 min in mice stomach; format: ADME, organism-based; conditions: in vivo; summary of the method: as §1
Mus musculus [33] = species on record: Mus musculus; experiment: Tested for biodistribution of compound at 1 min in mice intestine; format: ADME, organism-based; conditions: in vivo; summary of the method: as §2
Rattus norvegicus [34] = species on record: Rattus norvegicus; experiment: Tested for biodistribution of compound at 60 min in rat blood; format: ADME, organism-based; conditions: in vivo, 1 h
Rattus norvegicus [35] = species on record: Rattus norvegicus; experiment: Tested for biodistribution of compound at 5 min in rat l intestine; format: ADME, organism-based; conditions: in vivo
Mus musculus [36] = species on record: Mus musculus; experiment: Tested for biodistribution of compound at 1 min in mice spleen; format: ADME, organism-based; conditions: in vivo; summary of the method: as §2
Rattus norvegicus [37] = species on record: Rattus norvegicus; experiment: Tested for biodistribution of compound at 60 min in rat kidney; format: ADME, organism-based; conditions: in vivo, 1 h
Mus musculus [38] = species on record: Mus musculus; experiment: Tested for biodistribution of compound at 1 min in mice blood; format: ADME, organism-based; conditions: in vivo; summary of the method: as §2
Rattus norvegicus [39] = species on record: Rattus norvegicus; experiment: Tested for biodistribution of compound at 10 min in rat kidney; format: ADME, organism-based; conditions: in vivo; summary of the method: as §3
Mus musculus [40] = species on record: Mus musculus; experiment: Tested for biodistribution of compound at 60 min in mice stomach; format: ADME, organism-based; conditions: in vivo, 1 h; summary of the method: as §1
Rattus norvegicus [41] = species on record: Rattus norvegicus; experiment: Tested for biodistribution of compound at 10 min in rat brain; format: ADME, organism-based; conditions: in vivo; summary of the method: as §3
Mus musculus [42] = species on record: Mus musculus; experiment: Tested for biodistribution of compound at 1 min in mice liver; format: ADME, organism-based; conditions: in vivo; summary of the method: as §2
Mus musculus [43] = species on record: Mus musculus; experiment: Tested for biodistribution of compound at 60 min in mice brain; format: ADME, organism-based; conditions: in vivo, 1 h; summary of the method: as §1
Rattus norvegicus [44] = species on record: Rattus norvegicus; experiment: Tested for biodistribution of compound at 5 min in rat heart; format: ADME, organism-based; conditions: in vivo
Mus musculus [45] = species on record: Mus musculus; experiment: Tested for biodistribution of compound at 10 min in mice muscle; format: ADME, organism-based, Muscle tissue; conditions: in vivo; summary of the method: as §2
Rattus norvegicus [46] = species on record: Rattus norvegicus; experiment: Tested for biodistribution of compound at 10 min in rat liver; format: ADME, organism-based; conditions: in vivo; summary of the method: as §3
Rattus norvegicus [47] = species on record: Rattus norvegicus; experiment: Tested for biodistribution of compound at 10 min in rat spleen; format: ADME, organism-based; conditions: in vivo; summary of the method: as §3
Rattus norvegicus [48] = species on record: Rattus norvegicus; experiment: Tested for biodistribution of compound at 10 min in rat s. intestine; format: ADME, organism-based; conditions: in vivo; summary of the method: as §3

Dose/organ (Mus musculus [1]): 1.59% | Dose/organ (Rattus norvegicus [2]): 5.96% | Dose/organ (Mus musculus [3]): 0.74% | Dose/organ (Mus musculus [4]): 0.36% | Dose/organ (Mus musculus [5]): 0.15% | Dose/organ (Mus musculus [6]): 8.31% | Dose/organ (Mus musculus [7]): 2.02% | Dose/organ (Rattus norvegicus [8]): 0.51% | Dose/organ (Rattus norvegicus [9]): 27.89% | Dose/organ (Mus musculus [10]): 9.61% | Dose/organ (Rattus norvegicus [11]): 2.7% | Dose/organ (Rattus norvegicus [12]): 0.58% | Dose/organ (Mus musculus [13]): 0.38% | Dose/organ (Mus musculus [14]): 0.12% | Dose/organ (Mus musculus [15]): 2.47% | Dose/organ (Rattus norvegicus [16]): 28.6% | Dose/organ (Rattus norvegicus [17]): 17.72% | Dose/organ (Mus musculus [18]): 1.29% | Dose/organ (Mus musculus [19]): 6.86% | Dose/organ (Rattus norvegicus [20]): 16.52% | Dose/organ (Mus musculus [21]): 1.7% | Dose/organ (Mus musculus [22]): 27.19% | Dose/organ (Rattus norvegicus [23]): 2.08% | Dose/organ (Mus musculus [24]): 18.99% | Dose/organ (Mus musculus [25]): 0.21% | Dose/organ (Rattus norvegicus [26]): 0.3% | Dose/organ (Rattus norvegicus [27]): 7.55% | Dose/organ (Rattus norvegicus [28]): 2.37% | Dose/organ (Rattus norvegicus [29]): 0.53% | Dose/organ (Rattus norvegicus [30]): 1.14% | Dose/organ (Mus musculus [31]): 1.2% | Dose/organ (Mus musculus [32]): 0.96% | Dose/organ (Mus musculus [33]): 2.61% | Dose/organ (Rattus norvegicus [34]): 4.8% | Dose/organ (Rattus norvegicus [35]): 2.64% | Dose/organ (Mus musculus [36]): 0.03% | Dose/organ (Rattus norvegicus [37]): 8.73% | Dose/organ (Mus musculus [38]): 5.24% | Dose/organ (Rattus norvegicus [39]): 4.26% | Dose/organ (Mus musculus [40]): 2.34% | Dose/organ (Rattus norvegicus [41]): 1.16% | Dose/organ (Mus musculus [42]): 1.96% | Dose/organ (Mus musculus [43]): 1.54% | Dose/organ (Rattus norvegicus [44]): 0.64% | Dose/organ (Mus musculus [45]): 16.49% | Dose/organ (Rattus norvegicus [46]): 24.09% | Dose/organ (Rattus norvegicus [47]): 0.77% | Dose/organ (Rattus norvegicus [48]): 6.34%
Substance: [4-methoxythio)phenolato][N,N-bis(2-mercaptoethyl)-N',N'-diethylethylenediamine] oxotechnetium
